Here are results for twelve compounds from ChEMBL document CHEMBL4266034, “LC-MS-Guided Isolation of Insulin-Secretion-Promoting Monoterpenoid Carbazole Alkaloids from Murraya microphylla” (J Nat Prod, 2018).

Data set [1] is described as follows: Induction of insulin secretion in syrian hamster HIT-T15 cells at 40 uM after 1 hr by HTRF assay relative to control. The class given is functional, Mesocricetus auratus. The method, boiled down:
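HIT-T15 hamster pancreatic islet cells were exposed to test compounds at 40 μM, with gliclazide at 100 μM as the positive control. Insulin secretion is expressed relative to untreated control cells. The procedure follows an earlier report. Each experiment was performed three times, and significance was taken at p < 0.01.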
On the technique in general: In TR-FRET formats the signal depends on donor and acceptor labels being close together.

A short description of data set [2]: Cytotoxicity against syrian hamster HIT-T15 cells assessed as decrease in cell viability at 40 uM by MTT assay. It counts as cell-based, Mesocricetus auratus. (In general: Formazan colour is commonly taken as a measure of viable cells.)

Regarding `CC1=CCC(Oc2ccc3c(c2)[nH]c2c4c(c(C)cc23)OC(C)(C)C=C4)(C(C)C)CC1` (centres undefined), the “fold change (FC)” value in data set [1] is 1.9 - 3.1. Further, the Activity entry in data set [2] is recorded as “Non-Toxic”.

As to `CC(C)=CCC[C@]1(C)C=Cc2c(c(C)cc3c2[nH]c2c([C@@]4(C)CC[C@@]5(C(C)C)C[C@H]54)c(O)ccc23)O1`, in data set [1], the “fold change (FC)” value was 1.9 - 3.1. Also, the Activity entry in data set [2] is “Non-Toxic”.

Consider `COc1cc2c([nH]c3c4c(c(C)cc32)OC(C)(C)C=C4)c([C@@H]2C=C(C)CC[C@H]2C(C)C)c1O`, for which the “fold change (FC)” value in data set [1] was 1.9 - 3.1. For the same compound, the Activity result in data set [2] is on record as “Non-Toxic”.

With `COc1cc2c([nH]c3c4c(c(C)cc32)OC(C)(C)C=C4)c([C@@]2(C)CC[C@@]3(C(C)C)C[C@H]32)c1O`, in data set [1], the “fold change (FC)” value is listed as 1.9 - 3.1. Moreover, in data set [2], the Activity entry is on record as “Non-Toxic”.

Turning to `Cc1cc2c([nH]c3c([C@@]4(C)CC[C@@]5(C(C)C)C[C@H]54)c(O)ccc32)c2c1OC(C)(C)C=C2`, the “fold change (FC)” value in data set [1] is 1.9 - 3.1. Besides, the Activity result in data set [2] is “Non-Toxic”.

As for `CC1=C[C@@H](c2c(O)ccc3c2[nH]c2c4c(c(C)cc23)OC(C)(C)C=C4)[C@H](C(C)C)CC1`, the “fold change (FC)” value in data set [1] is 1.9 - 3.1. The Activity result in data set [2] is reported as “Non-Toxic”.

For the compound `CC(C)=CCC[C@]1(C)C=Cc2c(c(C)cc3c2[nH]c2c([C@@H]4C=C(C)CC[C@H]4C(C)C)c(O)ccc23)O1`, in data set [1], the “fold change (FC)” value is 1.9 - 3.1. The Activity result in data set [2] is listed as “Non-Toxic”.

For `COc1cc2c([nH]c3c4c(c(C)cc32)OC(C)(C)C=C4)c([C@]2(C)CC[C@@]3(C(C)C)C[C@H]32)c1O`, in data set [1], the “fold change (FC)” value was 1.9 - 3.1. Further, in data set [2], the Activity result is reported as “Non-Toxic”.

For `CC(C)=CCCC1(C)C=Cc2c(c(C)cc3c2[nH]c2cc(OC4(C(C)C)CC=C(C)CC4)ccc23)O1` (centres undefined), in data set [1], the “fold change (FC)” value is 1.9 - 3.1. For the same compound, the Activity result in data set [2] is listed as “Non-Toxic”.

Turning to `COc1cc2c(cc1OC(C)(C)[C@@H]1CC=C(C)CC1)[nH]c1c3c(c(C)cc12)OC(C)(C)C=C3`, the “fold change (FC)” value in data set [1] is on record as 1.9 - 3.1. Also, the Activity entry in data set [2] is reported as “Non-Toxic”.

Take `Cc1cc2c([nH]c3c([C@]4(C)CC[C@@]5(C(C)C)C[C@H]54)c(O)ccc32)c2c1OC(C)(C)C=C2`: in data set [1], the “fold change (FC)” value is 1.9 - 3.1. In addition, the Activity result in data set [2] is “Non-Toxic”.

As for `COc1cc2c(cc1OC1(C(C)C)CC=C(C)CC1)[nH]c1c3c(c(C)cc12)OC(C)(C)C=C3` (centres undefined), the “fold change (FC)” value in data set [1] is listed as 1.9 - 3.1. Besides, the Activity result in data set [2] is recorded as “Non-Toxic”.
